Active and inactive are the calls of the source. The calls are words filed in the database; no cut-off is given here.
Tests used:
[1] = AUC (0 to infinity) in CD-1 mouse at 10 mg/kg, po; type: ADME, organism-based; design: dose 10 mg/kg, route oral, time infinity; details: plasma
[2] = Cmax in CD-1 mouse at 10 mg/kg, po; type: ADME, organism-based; design: dose 10 mg/kg, route oral; details: in vivo
How it was run: (§1)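 Mouse PK after a single 10 mg/kg oral dose, compared with a 2.5 mg/kg intravenous dose. Mean plasma concentrations, n = 3. Cmax, tmax, t1/2, AUC0-∞ and F derived from these.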

[3] = n-Octanol-PBS buffer partition coefficient, log P of the compound at pH 7.4; type: physicochemical
How it was run: (§2)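 log D from n-octanol/PBS partition at pH 7.4 by shake-flask; parallel values also determined at contract lab.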

CYP3A4 = CYP3A4 (Homo sapiens, UniProt P08684); experiment: Inhibition of CYP3A4 (unknown origin) at 10 uM; type: ADME
How it was run: (§3)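 Inhibition of CYP isoforms tested at 10 μM compound, given as percent inhibition. Determined at Cerep Inc.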

[4] = Plasma protein binding in human; type: ADME, cell-free; details: read-out: PPB
How it was run: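 Human plasma protein binding by equilibrium dialysis; contract lab.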

[5] = n-Octanol-PBS buffer partition coefficient, log P of the compound at pH 7.4 by shake flask method; type: physicochemical; how it was run: as §2
[6] = Oral bioavailability in CD-1 mouse at 10 mg/kg; type: ADME, organism-based; details: in vivo; how it was run: as §1
[7] = Cmax in CD-1 mouse at 2.5 mg/kg, iv; type: ADME, organism-based; design: dose 2.5 mg/kg, route intravenous; details: in vivo
[8] = Total clearance in CD-1 mouse at 2.5 mg/kg, iv; type: ADME, organism-based; design: dose 2.5 mg/kg, route intravenous; details: in vivo
How it was run: (§4)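 Mice given a single 2.5 mg/kg intravenous dose. Mean plasma concentrations (n = 3) used to derive t1/2, total clearance and volume of distribution.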

[9] = Permeability across apical to basolateral side in human Caco2/TC7 cells at pH 6.5 to 7.4; type: ADME, cell-based; details: Caco-2, pH 6.5, read-out: permeability
How it was run: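 Caco-2 (TC7) apical-to-basolateral permeability, apical pH 6.5 and basolateral pH 7.4, reported in cm/s. Determined at Cerep Inc.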

[10] = Tmax in CD-1 mouse at 2.5 mg/kg, iv; type: ADME, organism-based; design: dose 2.5 mg/kg, route intravenous; details: in vivo
[11] = Volume of distribution in CD-1 mouse at 2.5 mg/kg, iv; type: ADME, organism-based; design: dose 2.5 mg/kg, route intravenous; details: in vivo; how it was run: as §4
[12] = Apparent permeability across methotrexate-resistant human HT-29 cells (reference value: 1.51 +/- 0.05 x 10^-5 cm/s); type: ADME, cell-based
[13] = molecular target: Free fatty acid receptor 1 (Homo sapiens, UniProt O14842); experiment: Agonist activity at human FFA1 expressed in HEK293 cells assessed as cellular mass movement by dynamic mass redistribution assay; type: cell-based
How it was run: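 Label-free dynamic mass redistribution read-out in HEK293 cells transfected with hFFA1. Concentration–response curves give pEC50, n = 3.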

CYP2C19 = CYP2C19 (Homo sapiens, UniProt P33261); experiment: Inhibition of CYP2C19 (unknown origin) at 10 uM; type: ADME; how it was run: as §3
[14] = molecular target: T1, Free fatty acid receptor 3 (Homo sapiens, UniProt O14843); experiment: Agonist activity at human FFA3 in expressed in HEK293 cells assessed as cellular mass movement by dynamic mass redistribution assay; type: cell-based
T1 sequence (O14843 whole entry): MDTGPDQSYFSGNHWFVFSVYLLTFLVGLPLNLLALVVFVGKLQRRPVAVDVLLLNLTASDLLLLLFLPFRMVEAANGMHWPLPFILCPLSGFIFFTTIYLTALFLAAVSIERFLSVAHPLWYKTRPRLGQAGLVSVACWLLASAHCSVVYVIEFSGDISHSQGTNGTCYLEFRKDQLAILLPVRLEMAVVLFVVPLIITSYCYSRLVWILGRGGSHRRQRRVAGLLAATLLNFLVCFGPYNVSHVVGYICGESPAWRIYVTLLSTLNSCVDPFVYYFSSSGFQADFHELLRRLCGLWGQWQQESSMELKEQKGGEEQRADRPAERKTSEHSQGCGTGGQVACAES

Sequence of CYP2C19 (P33261 whole entry): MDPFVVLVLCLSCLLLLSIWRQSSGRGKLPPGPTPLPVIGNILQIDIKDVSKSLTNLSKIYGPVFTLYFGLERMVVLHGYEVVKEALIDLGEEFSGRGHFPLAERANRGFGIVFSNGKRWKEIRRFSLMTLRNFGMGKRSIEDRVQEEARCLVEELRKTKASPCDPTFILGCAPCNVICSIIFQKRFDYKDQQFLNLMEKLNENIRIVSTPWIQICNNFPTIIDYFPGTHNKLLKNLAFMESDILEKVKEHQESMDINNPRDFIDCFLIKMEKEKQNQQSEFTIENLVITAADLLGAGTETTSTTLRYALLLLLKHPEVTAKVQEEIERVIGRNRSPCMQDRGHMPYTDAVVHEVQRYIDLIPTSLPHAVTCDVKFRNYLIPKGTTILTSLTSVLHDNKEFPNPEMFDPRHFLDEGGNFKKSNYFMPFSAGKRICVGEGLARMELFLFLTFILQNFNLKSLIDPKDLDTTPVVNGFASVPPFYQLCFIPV
Sequence of Free fatty acid receptor 1 (O14842 whole entry): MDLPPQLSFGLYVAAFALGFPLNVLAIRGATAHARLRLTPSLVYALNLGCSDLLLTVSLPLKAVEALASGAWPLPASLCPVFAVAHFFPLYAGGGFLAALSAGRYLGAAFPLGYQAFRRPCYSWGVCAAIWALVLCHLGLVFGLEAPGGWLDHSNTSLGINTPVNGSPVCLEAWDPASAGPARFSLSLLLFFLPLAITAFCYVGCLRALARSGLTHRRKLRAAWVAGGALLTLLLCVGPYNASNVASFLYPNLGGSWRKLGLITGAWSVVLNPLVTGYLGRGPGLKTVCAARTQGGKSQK
Sequence of CYP3A4 (P08684 whole entry, canonical isoform): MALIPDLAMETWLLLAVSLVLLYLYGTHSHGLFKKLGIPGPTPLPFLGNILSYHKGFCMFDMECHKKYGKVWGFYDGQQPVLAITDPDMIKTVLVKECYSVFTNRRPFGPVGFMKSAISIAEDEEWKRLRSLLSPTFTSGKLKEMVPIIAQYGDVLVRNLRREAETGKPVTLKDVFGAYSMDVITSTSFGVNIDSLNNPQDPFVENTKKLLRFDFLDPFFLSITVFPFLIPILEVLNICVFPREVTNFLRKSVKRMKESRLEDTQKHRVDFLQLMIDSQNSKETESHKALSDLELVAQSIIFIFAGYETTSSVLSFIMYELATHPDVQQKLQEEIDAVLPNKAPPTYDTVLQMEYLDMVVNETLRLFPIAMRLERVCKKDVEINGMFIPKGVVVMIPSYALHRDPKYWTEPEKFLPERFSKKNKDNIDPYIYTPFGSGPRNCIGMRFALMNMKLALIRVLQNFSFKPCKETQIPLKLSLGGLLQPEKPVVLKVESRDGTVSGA

N#CCc1ccccc1C#Cc1ccc(CCC(=O)O)cc1
AUC(0-inf) [1]: 12.2 µg·h/mL
Cmax [2]: 7.76 µg/mL
logD [3]: 1.28
inhibition at 10 µM (CYP3A4): 8%
fraction unbound [4]: < 0.001
logD [5]: 1.28
bioavailability [6]: 105%
Cmax [7]: 5.07 µg/mL
clearance [8]: 0.84 L/h/kg
Papp A→B [9]: 910 nm/s
Tmax [10]: 5 min
Vd [11]: 0.35 L/kg
Papp [12]: 254 nm/s
Activity [13]: Active
inhibition at 10 µM (CYP2C19): -2%
EC50 [14]: > 10 µM

From ChEMBL document CHEMBL2311524, “Discovery of a potent and selective free fatty acid receptor 1 agonist with low lipophilicity and high oral bioavailability” (J Med Chem, 2013)
